Test system: NIH3T3
Experiment: Cytotoxicity against mouse NIH/3T3 cells after 48 hrs by MTT assay
Format: cell-based
Conditions: NIH3T3, 48 h
In short: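 NIH 3T3 mouse embryonic fibroblasts kept in DMEM + 10% FBS at 37 °C, 5% CO2. Seeded at 10,000 cells/well in medium with 5% FBS and left 24 h to attach. Compounds dissolved in DMSO, diluted in serum-free medium, serial concentrations, 48 h exposure, triplicates. MTT (5 mg/mL stock) added for 4 h, formazan taken up in DMSO, A570 read. Viability calculated as % of untreated control; IC50 taken from the dose curve.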

| SMILES | IC50 [mM] |
| --- | --- |
| Cc1nnc(Sc2c(-c3ccc(Br)cc3)nc3ccccc3c2-c2ccccc2)s1 | 2.05 |
| Cc1nnc(Sc2c(-c3ccc(Cl)cc3)nc3ccccc3c2-c2ccccc2)s1 | 1.26 |
